Reference: ChEMBL document CHEMBL3414496, “Synthesis and biological evaluation of novel 2-heteroarylimino-1,3-thiazolidin-4-ones as potential anti-tumor agents” (Eur J Med Chem, 2015)
Activity calls are given as the source filed them. No cut-off for these calls is given here.

Legend:
[1] = system: HT-29; experiment: Cytotoxicity against human HT-29 cells after 72 hrs by MTT assay; format: functional, cell-based; settings: HT-29, 72 h
Procedure, shortened: (§1)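 Cells seeded at 10^4/well, exposed 24 h later to graded concentrations (0.01–100 µM) for 72 h at 37°C; MTT 0.5 mg/ml for 2 h, formazan dissolved in DMSO, absorbance at 570 nm. […] Colon lines in DMEM, breast lines in RPMI, both with 10% FCS.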

[2] = system: SW-620; experiment: Cytotoxicity against human SW620 cells after 72 hrs by MTT assay; format: functional, cell-based; settings: SW-620, 72 h; procedure, shortened: as §1
[3] = system: MDA-MB-231; experiment: Cytotoxicity against human MDA-MB-231 cells after 72 hrs by MTT assay; format: functional, cell-based; settings: MDA-MB-231, 72 h; procedure, shortened: as §1
[4] = system: MCF7; experiment: Cytotoxicity against human MCF7 cells after 72 hrs by MTT assay; format: functional, cell-based; settings: MCF7, 72 h; procedure, shortened: as §1
[5] = Cytotoxicity against human HCT116 cells after 72 hrs by MTT assay; format: functional, cell-based; settings: HCT-116, 72 h; procedure, shortened: as §1
[6] = system: HT-29; experiment: Growth inhibition of human HT-29 cells at cytotoxic IC50 level after 3 days by trypan blue dye exclusion assay; format: functional
Procedure, shortened: (§2)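 HT29 cells treated 48 h after seeding, dosed daily with daily medium change over three days; drug diluted in DMSO, controls 0.1% (v/v) DMSO. Cells trypsinized, mixed 1:1 with 0.04% trypan blue, live cells counted by hematimeter. Reported as mitotic index (treated/DMSO count); triplicates from two independent experiments.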

[7] = system: HT-29; experiment: Induction of cell cycle arrest in human HT-29 cells assessed as accumulation at subG1 phase at 0.5 to 10 uM by propidium iodide staining based flow cytometry; format: functional
[8] = system: HT-29; experiment: Induction of cell cycle arrest in human HT-29 cells assessed as increase in accumulation at S phase at 0.5 to 10 uM by propidium iodide staining based flow cytometry; format: functional
[9] = system: HT-29; experiment: Growth inhibition of human HT-29 cells at 0.5 to 10 uM after 3 days by trypan blue dye exclusion assay; format: functional; procedure, shortened: as §2
[10] = system: HT-29; experiment: Induction of cell cycle arrest in human HT-29 cells assessed as increase in accumulation at G0/G1 phase at 0.5 to 10 uM by propidium iodide staining based flow cytometry; format: functional
[11] = system: HT-29; experiment: Growth inhibition of human HT-29 cells at 10 uM after 3 days by trypan blue dye exclusion assay; format: functional; settings: HT-29, 72 h, read-out: GI; procedure, shortened: as §2

| Compound | IC50 [1] | IC50 [2] | IC50 [3] | IC50 [4] | IC50 [5] | growth inhibition (GI) [6] | Activity [7] | Activity [8] | growth inhibition (GI) [9] | Activity [10] | inhibition of growth at 10 µM [11] |
| --- | --- | --- | --- | --- | --- | --- | --- | --- | --- | --- | --- |
| COc1cccc(N2C(=O)CS/C2=N\c2csc(-c3ccc(C)cc3)c2)c1 | > 50 µM | > 50 µM | > 50 µM | > 50 µM | 41 µM | – | – | – | – | – | – |
| O=C1CS/C(=N\c2csc(-c3ccc(Cl)cc3)c2)N1c1ccc(Cl)cc1 | 36.6 µM | > 50 µM | – | > 50 µM | – | – | – | – | – | – | – |
| O=C1N/C(=N/c2csc(-c3ccc(Cl)cc3)c2)S/C1=C\c1ccc(Br)cc1 | 2 µM | 0.7 µM | 3.5 µM | 2.5 µM | 3.3 µM | 25% | inactive | Active | – | – | – |
| O=C1N/C(=N/c2csc(-c3ccc(Cl)cc3)c2)S/C1=C\c1ccccn1 | 11.5 µM | > 50 µM | 10.9 µM | 30.2 µM | 21.6 µM | 40% | inactive | Active | – | – | – |
| O=C1N/C(=N/c2nc(-c3ccc(Cl)cc3)cs2)S/C1=C\c1ccc2ccccc2c1 | 1.8 µM | 20.3 µM | 0.9 µM | 0.3 µM | 1.2 µM | <25% | – | – | <5% | – | – |
| O=C1N/C(=N/c2csc(-c3ccc(Cl)cc3)c2)S/C1=C\c1ccc(Cl)cc1 | 2.8 µM | 4.6 µM | 6.4 µM | 6.7 µM | 11.6 µM | 25% | – | – | – | – | – |
| O=C1CS/C(=N\c2csc(-c3ccc(Cl)cc3)c2)N1c1cccc2ccccc12 | > 50 µM | 19.5 µM | – | > 50 µM | – | – | – | – | – | – | – |
| COc1ccc(N2C(=O)CS/C2=N\c2csc(-c3ccc(Cl)cc3)c2)cc1OC | 14.1 µM | > 50 µM | 46.9 µM | 18.7 µM | 49.8 µM | – | – | – | – | – | – |
| O=C1CS/C(=N\c2csc(-c3ccc(Cl)cc3)c2)N1 | 17.1 µM | > 50 µM | > 50 µM | > 50 µM | > 50 µM | – | – | – | – | – | – |
| O=C1N/C(=N/c2csc(-c3ccc(Cl)cc3)c2)S/C1=C\c1ccccc1 | 10.5 µM | > 50 µM | 18 µM | > 50 µM | 11.2 µM | – | inactive | Active | – | – | – |
| O=C1N/C(=N/c2csc(-c3ccc(Cl)cc3)c2)S/C1=C\c1ccc(F)cc1 | 4.1 µM | 8.7 µM | – | > 50 µM | 7.4 µM | 25% | – | – | – | – | – |
| CC(C)(C)c1cc(/N=C2/NC(=O)CS2)cs1 | > 50 µM | > 50 µM | > 50 µM | > 50 µM | > 50 µM | – | – | – | – | – | – |
| COc1cccc(N2C(=O)CS/C2=N\c2csc(-c3ccc(Cl)cc3)c2)c1 | 24.6 µM | 33 µM | > 50 µM | > 50 µM | > 50 µM | – | – | – | – | – | – |
| COc1ccc(-c2cc(/N=C3/NC(=O)CS3)cs2)cc1 | > 50 µM | > 50 µM | > 50 µM | > 50 µM | > 50 µM | – | – | – | – | – | – |
| O=C1CS/C(=N\c2nc(-c3ccc(Cl)cc3)cs2)N1 | 8.9 µM | > 50 µM | > 50 µM | > 50 µM | 23.8 µM | – | – | – | – | – | – |
| CN(C)c1ccc(N2C(=O)CS/C2=N\c2csc(-c3ccc(Cl)cc3)c2)cc1 | 29.2 µM | – | – | > 50 µM | – | – | – | – | – | – | – |
| O=C1N/C(=N/c2nc(-c3ccc(Cl)cc3)cs2)S/C1=C\c1ccc(F)cc1 | 2.9 µM | > 50 µM | > 50 µM | > 50 µM | 7.5 µM | – | – | – | – | – | – |
| COc1ccc(-c2cc(/N=C3\SCC(=O)N3c3cccc(OC)c3)cs2)cc1 | 11.7 µM | 3.5 µM | 2.7 µM | 1.9 µM | 2.7 µM | 50% | inactive | – | – | Active | – |
| O=C1CS/C(=N\c2csc(-c3ccc(Cl)cc3)c2)N1c1ccccc1 | 41.4 µM | – | – | > 50 µM | – | – | – | – | – | – | – |
| CCCCCC/C=C1\S/C(=N\c2csc(-c3ccc(Cl)cc3)c2)NC1=O | 33.5 µM | – | – | > 50 µM | – | – | – | – | – | – | – |
| Cc1ccc(/C=C2\S/C(=N\c3nc(-c4ccc(Cl)cc4)cs3)NC2=O)cc1 | 0.5 µM | 0.89 µM | 0.8 µM | 0.4 µM | 0.5 µM | <25% | – | – | – | – | 40% |
| COc1cccc(N2C(=O)CS/C2=N\c2csc(-c3cccc4ccccc34)c2)c1 | > 50 µM | – | – | > 50 µM | – | – | – | – | – | – | – |
| O=C1N/C(=N/c2csc(-c3ccc(Cl)cc3)c2)S/C1=C\c1ccc(O)cc1 | > 50 µM | – | – | > 50 µM | – | – | – | – | – | – | – |
| O=C1CS/C(=N\c2csc(-c3cccc4ccccc34)c2)N1 | > 50 µM | > 50 µM | > 50 µM | > 50 µM | > 50 µM | – | – | – | – | – | – |
| O=C1N/C(=N/c2csc(-c3ccc(Cl)cc3)c2)S/C1=C\c1ccc2ccccc2c1 | 3.7 µM | > 50 µM | 1.8 µM | 1.2 µM | 3 µM | 50% | – | – | – | – | – |
| O=C1CS/C(=N\c2c[se]c(-c3ccc(Cl)cc3)c2)N1 | > 50 µM | > 50 µM | – | > 50 µM | – | – | – | – | – | – | – |
| COc1cccc(N2C(=O)CS/C2=N\c2csc(-c3ccccc3)c2)c1 | 38.3 µM | – | – | – | – | – | – | – | – | – | – |
| Cc1ccc(N2C(=O)CS/C2=N\c2csc(-c3ccc(Cl)cc3)c2)cc1 | 28.9 µM | > 50 µM | – | > 50 µM | – | – | – | – | – | – | – |
| Cc1ccc(-c2cc(/N=C3/NC(=O)CS3)cs2)cc1 | > 50 µM | > 50 µM | > 50 µM | > 50 µM | > 50 µM | – | – | – | – | – | – |
| O=C1CS/C(=N\c2csc(-c3ccccc3)c2)N1 | > 50 µM | > 50 µM | > 50 µM | > 50 µM | > 50 µM | – | – | – | – | – | – |
